Measured values as given in paper PMC7744997 (Clinical Infectious Diseases: An Official Publication of …, 2020).
Like-named read-outs stand apart in the source and are kept apart here.

Experiments:
RSV = details: healthy volunteers, 75–500 mg once daily for 7 days; cited from earlier work
RSV infection = assay: Clinical course of RSV infection; assay type: in vivo, human; details: JNJ-8678 (combined)
Summary of the method: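 Infants (>1 to ≤24 months, term-born, hospitalised ≤72 h before randomisation with PCR-confirmed RSV) got oral drug or placebo once daily for 7 days (4:1 randomisation) and were followed 28 days. Outcomes were hospital stay and time to clinical stability: the latest of end of supplemental oxygen, end of supplemental feeding, normal heart rate and normal respiratory rate. Times were shown as Kaplan-Meier curves. Clinician and caregivers completed PRESORS symptom questionnaires electronically.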

[1] = Safety/tolerability: adverse events in RSV-infected infants; assay type: in vivo, human
Summary of the method: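 Adverse events were recorded over 28 days in infants given oral drug or placebo once daily for 7 days. Events were graded with the DMID Pediatric Toxicity Tables (November 2007), and the investigator judged relatedness to study drug. Events causing rehospitalisation were counted as serious. Vital signs, ECGs and physical examination were also done.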

[2] = assay type: in vivo, human
Summary of the method: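 Population PK model built in adults and scaled to paediatrics, fitted to sparse heel- or finger-prick capillary samples. Weight-based oral doses were given once daily for 7 days in three age cohorts (≥6–≤24, 3–<6, >1–<3 months). Doses were escalated after data review committee assessment of PK and safety. AUC24h, Cmin and Cmax were estimated at day 1 and day 7, as mean with CV%.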

[3] = cohort 1a (≥6 to ≤24 mo), 2 mg/kg QD oral, n=4, Day 1
[4] = cohort 1a (≥6 to ≤24 mo), 2 mg/kg QD oral, n=4, Day 7
[5] = cohort 1b (≥6 to ≤24 mo), 6 mg/kg QD oral, n=4, Day 1
[6] = cohort 1b (≥6 to ≤24 mo), 6 mg/kg QD oral, n=4, Day 7
[7] = cohort 1c (≥6 to ≤24 mo), 8 mg/kg QD oral, n=4, Day 1
[8] = cohort 1c (≥6 to ≤24 mo), 8 mg/kg QD oral, n=4, Day 7
[9] = cohort 2a (≥3 to <6 mo), 1.5 mg/kg QD oral, n=4, Day 1
[10] = cohort 2a (≥3 to <6 mo), 1.5 mg/kg QD oral, n=4, Day 7
[11] = cohort 2b (≥3 to <6 mo), 4.5 mg/kg QD oral, n=4, Day 1
[12] = cohort 2b (≥3 to <6 mo), 4.5 mg/kg QD oral, n=4, Day 7
[13] = cohort 2c (≥3 to <6 mo), 6 mg/kg QD oral, n=1, Day 1
[14] = cohort 2c (≥3 to <6 mo), 6 mg/kg QD oral, n=1, Day 7
[15] = cohort 3a (>1 to <3 mo), 1 mg/kg QD oral, n=4, Day 1
[16] = cohort 3a (>1 to <3 mo), 1 mg/kg QD oral, n=4, Day 7
[17] = cohort 3b (>1 to <3 mo), 3 mg/kg QD oral, n=4, Day 1
[18] = cohort 3b (>1 to <3 mo), 3 mg/kg QD oral, n=4, Day 7
[19] = cohort 3c (>1 to <3 mo), 5 mg/kg QD oral, n=4, Day 1
[20] = cohort 3c (>1 to <3 mo), 5 mg/kg QD oral, n=4, Day 7
[21] = cohort 1d (≥6 to ≤24 mo), 9 mg/kg QD oral, n=4, Day 1
[22] = cohort 1d (≥6 to ≤24 mo), 9 mg/kg QD oral, n=4, Day 7

CS(=O)(=O)CCCn1c(Cn2c(=O)n(CC(F)(F)F)c3ccncc32)cc2cc(Cl)ccc21 [JNJ-53718678]
Effect on viral load and clinical disease severity (RSV): substantially reduced both viral load and clinical disease severity
Median time to clinical stability following the start of study treatment (RSV infection; placebo 56.7 hours): 47.4 h
Median length of hospital stay (RSV infection; placebo 77.5 hours): 77.7 h
Time after which all patients were clinically stable (RSV infection; placebo 121.1 hours): 123.5 h
Maximum length of hospital stay observed (RSV infection; placebo 144.5 hours): 150.4 h
SAE bronchiolitis ([1]; 1/12, cohort 1b, mid-dose, 6 mg/kg QD): 8%
Any AE ([1]; All cohorts, n=37): 28 (76) no. (%)
Any AE possibly related to placebo/JNJ-53718678 ([1]; All cohorts, n=37): 11 (30) no. (%)
Any AE probably related to placebo/JNJ-53718678 ([1]; All cohorts, n=37): 1 (3) no. (%)
Any worst grade 1 or 2 AE ([1]; All cohorts, n=37): 28 (76) no. (%)
Any worst grade 3 or 4 AE ([1]; All cohorts, n=37): 1 (3) no. (%)
Soft feces (AE) ([1]; All cohorts, n=37): 7 (19) no. (%)
URTI (AE) ([1]; All cohorts, n=37): 8 (22) no. (%)
Vomiting (AE) ([1]; All cohorts, n=37): 8 (22) no. (%)
Serious AE ([1]; All cohorts, n=37, serious due to rehospitalization, not related to study drug): 2 (5) no. (%)
Any AE ([1]; High (cohorts 1d,2c,3c), n=9): 7 (78) no. (%)
Any AE possibly related to placebo/JNJ-53718678 ([1]; High (cohorts 1d,2c,3c), n=9): 2 (22) no. (%)
Any AE probably related to placebo/JNJ-53718678 ([1]; High (cohorts 1d,2c,3c), n=9): 0 no. (%)
Any worst grade 1 or 2 AE ([1]; High (cohorts 1d,2c,3c), n=9): 7 (78) no. (%)
Any worst grade 3 or 4 AE ([1]; High (cohorts 1d,2c,3c), n=9): 0 no. (%)
Serious AE ([1]; High (cohorts 1d,2c,3c), n=9): 0 no. (%)
Soft feces (AE) ([1]; High (cohorts 1d,2c,3c), n=9): 0 no. (%)
URTI (AE) ([1]; High (cohorts 1d,2c,3c), n=9): 3 (33) no. (%)
Vomiting (AE) ([1]; High (cohorts 1d,2c,3c), n=9): 4 (44) no. (%)
Any AE ([1]; Low (cohorts 1a,2a,3a), n=12): 9 (75) no. (%)
Any AE possibly related to placebo/JNJ-53718678 ([1]; Low (cohorts 1a,2a,3a), n=12): 3 (25) no. (%)
Any AE probably related to placebo/JNJ-53718678 ([1]; Low (cohorts 1a,2a,3a), n=12): 0 no. (%)
Any worst grade 1 or 2 AE ([1]; Low (cohorts 1a,2a,3a), n=12): 9 (75) no. (%)
Any worst grade 3 or 4 AE ([1]; Low (cohorts 1a,2a,3a), n=12): 0 no. (%)
Soft feces (AE) ([1]; Low (cohorts 1a,2a,3a), n=12): 2 (17) no. (%)
URTI (AE) ([1]; Low (cohorts 1a,2a,3a), n=12): 1 (8) no. (%)
Vomiting (AE) ([1]; Low (cohorts 1a,2a,3a), n=12): 0 no. (%)
Any AE ([1]; Mid (cohorts 1b,2b,3b), n=12): 10 (83) no. (%)
Any AE possibly related to placebo/JNJ-53718678 ([1]; Mid (cohorts 1b,2b,3b), n=12): 4 (33) no. (%)
Any AE probably related to placebo/JNJ-53718678 ([1]; Mid (cohorts 1b,2b,3b), n=12): 1 (8) no. (%)
Any worst grade 1 or 2 AE ([1]; Mid (cohorts 1b,2b,3b), n=12): 10 (83) no. (%)
Any worst grade 3 or 4 AE ([1]; Mid (cohorts 1b,2b,3b), n=12): 1 (8) no. (%)
Soft feces (AE) ([1]; Mid (cohorts 1b,2b,3b), n=12): 3 (25) no. (%)
URTI (AE) ([1]; Mid (cohorts 1b,2b,3b), n=12): 4 (33) no. (%)
Vomiting (AE) ([1]; Mid (cohorts 1b,2b,3b), n=12): 3 (25) no. (%)
Any AE ([1]; Mid-high (cohort 1c), n=4): 2 (50) no. (%)
Any AE possibly related to placebo/JNJ-53718678 ([1]; Mid-high (cohort 1c), n=4): 2 (50) no. (%)
Any AE probably related to placebo/JNJ-53718678 ([1]; Mid-high (cohort 1c), n=4): 0 no. (%)
Any worst grade 1 or 2 AE ([1]; Mid-high (cohort 1c), n=4): 2 (50) no. (%)
Any worst grade 3 or 4 AE ([1]; Mid-high (cohort 1c), n=4): 0 no. (%)
Serious AE ([1]; Mid-high (cohort 1c), n=4): 0 no. (%)
Soft feces (AE) ([1]; Mid-high (cohort 1c), n=4): 2 (50) no. (%)
URTI (AE) ([1]; Mid-high (cohort 1c), n=4): 0 no. (%)
Vomiting (AE) ([1]; Mid-high (cohort 1c), n=4): 1 (25) no. (%)
Patients with AEs considered at least possibly related to JNJ-8678 ([1]; all JNJ-8678, 11/37): 30%
Grade 3 AEs (bronchiolitis, reported as serious AE), number ([1]; all JNJ-8678, n=37): 1
Tolerability in RSV-infected infants ([1]; oral, once daily for 7 days): well tolerated
Deaths, grade 4 AEs, AEs leading to discontinuation ([1]; whole study): No deaths, grade 4 AEs, or AEs leading to study discontinuation or permanent discontinuation of study drug were reported
Mean AUC24h (CV%) [2, 3]: 6047.2 (17.5) ng × h/mL
Mean Cmax (CV%) [2, 3]: 546.8 (35.7) ng/mL
Mean Cmin (CV%) [2, 3]: 81.4 (58.8) ng/mL
Mean AUC24h (CV%) [2, 4]: 7738.8 (27.4) ng × h/mL
Mean Cmax (CV%) [2, 4]: 721.3 (31.2) ng/mL
Mean Cmin (CV%) [2, 4]: 114.0 (77.7) ng/mL
Mean Cmax (CV%) [2, 5]: 1960.5 (58.1) ng/mL
Mean Cmin (CV%) [2, 5]: 155.5 (89.3) ng/mL
Mean Cmax (CV%) [2, 6]: 3304.2 (12.3) ng/mL
Mean Cmin (CV%) [2, 6]: 225.7 (66.5) ng/mL
Mean Cmax (CV%) [2, 7]: 3346.9 (13.0) ng/mL
Mean Cmin (CV%) [2, 7]: 244.1 (90.4) ng/mL
Mean Cmax (CV%) [2, 8]: 4298.8 (11.2) ng/mL
Mean Cmin (CV%) [2, 8]: 323.9 (95.7) ng/mL
Target exposures ([2]; cohort 1c, ≥6–≤24 months, 8 mg/kg QD, AUC24h similar to adults): Cmin and Cmax target exposures were not reached
Mean AUC24h (CV%) [2, 9]: 6658.4 (25.6) ng × h/mL
Mean Cmax (CV%) [2, 9]: 727.5 (68.7) ng/mL
Mean Cmin (CV%) [2, 9]: 88.3 (39.2) ng/mL
Mean AUC24h (CV%) [2, 10]: 8620.9 (17.3) ng × h/mL
Mean Cmax (CV%) [2, 10]: 938.0 (53.3) ng/mL
Mean Cmin (CV%) [2, 10]: 124.0 (49.1) ng/mL
Mean Cmax (CV%) [2, 11]: 2533.2 (25.0) ng/mL
Mean Cmin (CV%) [2, 11]: 319.8 (16.9) ng/mL
Mean Cmax (CV%) [2, 12]: 3021.8 (41.2) ng/mL
Mean Cmin (CV%) [2, 12]: 363.0 (18.9) ng/mL
Mean Cmax (CV%) [2, 13]: 2556.8 (…) ng/mL
Mean Cmin (CV%) [2, 13]: 428.6 (…) ng/mL
Mean Cmax (CV%) [2, 14]: 3131.0 (…) ng/mL
Mean Cmin (CV%) [2, 14]: 517.3 (…) ng/mL
Mean AUC24h (CV%) ([2]; cohort 2c (≥3 to <6 mo), 6 mg/kg QD oral, n=1, Day 7, listed as JNJ-8678, 6 mg/kg): 34 980 ng × h/mL
Mean AUC24h (CV%) [2, 15]: 4495.6 (4.8) ng × h/mL
Mean Cmax (CV%) [2, 15]: 374.2 (18.5) ng/mL
Mean Cmin (CV%) [2, 15]: 72.6 (41.1) ng/mL
Mean AUC24h (CV%) [2, 16]: 5827.0 (12.3) ng × h/mL
Mean Cmax (CV%) [2, 16]: 498.0 (13.2) ng/mL
Mean Cmin (CV%) [2, 16]: 100.9 (46.3) ng/mL
Mean Cmax (CV%) [2, 17]: 958.2 (15.2) ng/mL
Mean Cmin (CV%) [2, 17]: 342.9 (14.3) ng/mL
Mean Cmax (CV%) [2, 18]: 1671.2 (14.6) ng/mL
Mean Cmin (CV%) [2, 18]: 650.2 (15.5) ng/mL
Mean Cmax (CV%) [2, 19]: 1866.6 (51.7) ng/mL
Mean Cmin (CV%) [2, 19]: 458.7 (54.9) ng/mL
Mean Cmax (CV%) [2, 20]: 3001.8 (25.1) ng/mL
Mean Cmin (CV%) [2, 20]: 929.0 (62.1) ng/mL
Mean AUC24h (CV%) ([2]; cohort 3c (>1 to <3 mo), 5 mg/kg QD oral, n=4, Day 7, listed as JNJ-8678, 5 mg/kg): 39 627 ng × h/mL
Mean Cmax (CV%) [2, 21]: 2371.8 (70.8) ng/mL
Mean Cmin (CV%) [2, 21]: 333.2 (62.3) ng/mL
Mean Cmax (CV%) [2, 22]: 3389.4 (52.9) ng/mL
Mean Cmin (CV%) [2, 22]: 615.9 (75.2) ng/mL
Mean AUC24h (CV%) ([2]; cohort 1d (≥6 to ≤24 mo), 9 mg/kg QD oral, n=4, Day 7, listed as JNJ-8678, 9 mg/kg): 35 840 ng × h/mL
